{"source": "ChEMBL document CHEMBL1157704", "about": "“Potent activity against K562 cells by polyamide-seco-CBI conjugates targeting histone H4 genes” (Bioorg Med Chem, 2010)", "key": {"K562 [1]": {"tested_on": "K562", "experiment": "Effect on SASH1 gene expression in human K562 cells assessed as change in mRNA transcript expression at 10 nM after 48 hrs by DNA microarray analysis relative to control", "type": "functional", "how_it_was_run": "(§1)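 K562 CML cells (b3a2 Bcr-Abl) in standard ATCC-recommended culture, exposed once to 10 nM conjugate and harvested at 48 h. Untreated controls were also collected at 48 h. Transcripts were profiled on Human Gene 1.0 ST whole-genome oligonucleotide arrays, and each treated level was expressed relative to the untreated control, with a cutoff of at least twofold change.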"}, "K562 [2]": {"tested_on": "K562", "experiment": "Effect on TRY6/PRS gene expression in human K562 cells assessed as change in mRNA transcript expression at 10 nM after 48 hrs by DNA microarray analysis relative to control", "type": "functional", "how_it_was_run": "(§2)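 K562 CML cells (b3a2 Bcr-Abl) kept under standard culture conditions were exposed to 10 nM conjugate and harvested at 6, 12, 24 and 48 h. Untreated controls were harvested at 48 h. Whole-transcript oligonucleotide microarray profiling was done, and changes of at least twofold versus control were scored.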"}, "K562 [3]": {"tested_on": "K562", "experiment": "Effect on HTR1F gene expression in human K562 cells assessed as change in mRNA transcript expression at 10 nM after 48 hrs by DNA microarray analysis relative to control", "type": "functional", "how_it_was_run": "as §1"}, "K562 [4]": {"tested_on": "K562", "experiment": "Effect on INPP5D gene expression in human K562 cells assessed as change in mRNA transcript expression at 10 nM after 48 hrs by DNA microarray analysis relative to control", "type": "functional", "how_it_was_run": "as §1"}, "K562 [5]": {"tested_on": "K562", "experiment": "Effect on DHFR gene expression in human K562 cells assessed as change in mRNA transcript expression at 10 nM after 48 hrs by DNA microarray analysis relative to control", "type": "functional", "how_it_was_run": "(§3)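 Transcripts were profiled on Affymetrix GeneChip Human Gene 1.0 ST arrays in K562 cells treated at 10 nM. Treated cells were collected at 6, 12, 24 and 48 h; untreated controls were collected at 48 h. Transcripts changed at least twofold versus control were scored.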"}, "K562 [6]": {"tested_on": "K562", "experiment": "Effect on PITPNC1 gene expression in human K562 cells assessed as change in mRNA transcript expression at 10 nM after 48 hrs by DNA microarray analysis relative to control", "type": "functional", "how_it_was_run": "as §1"}, "K562 [7]": {"tested_on": "K562", "experiment": "Effect on COMMD10 gene expression in human K562 cells assessed as change in mRNA transcript expression at 10 nM after 48 hrs by DNA microarray analysis relative to control", "type": "functional", "how_it_was_run": "as §3"}, "K562 [8]": {"tested_on": "K562", "experiment": "Effect on S100A4 gene expression in human K562 cells assessed as change in mRNA transcript expression at 10 nM after 48 hrs by DNA microarray analysis relative to control", "type": "functional", "how_it_was_run": "as §1"}, "K562 [9]": {"tested_on": "K562", "experiment": "Effect on THBS1 gene expression in human K562 cells assessed as change in mRNA transcript expression at 10 nM after 48 hrs by DNA microarray analysis relative to control", "type": "functional", "how_it_was_run": "as §2"}, "K562 [10]": {"tested_on": "K562", "experiment": "Effect on HIST1H4J gene expression in human K562 cells assessed as down-regulation of mRNA transcript expression at 10 nM after 48 hrs by DNA microarray analysis relative to control", "type": "functional", "how_it_was_run": "as §1"}, "K562 [11]": {"tested_on": "K562", "experiment": "Effect on HIST1H3J gene expression in human K562 cells assessed as change in mRNA transcript expression at 10 nM after 48 hrs by DNA microarray analysis relative to control", "type": "functional", "how_it_was_run": "as §3"}, "K562 [12]": {"tested_on": "K562", "experiment": "Induction of apoptosis in human K562 cells assessed as late apoptotic cells at 125 nM after 48 hrs by annexin-V FITC and propidium iodide staining-based FACS analysis", "type": "functional", "how_it_was_run": "(§4)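 K562 cells were exposed to conjugate in culture medium for 48 h, then stained with annexin V-FITC plus propidium iodide. Cell populations were quantified by flow cytometry.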"}, "K562 [13]": {"tested_on": "K562", "experiment": "Downregulation of histone H4C mRNA expression in human K562 cells at 250 nM after 48 hrs by real-time PCR analysis", "type": "functional", "how_it_was_run": "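Treated K562 cells were assayed by one-step real-time RT-PCR. Reverse transcription ran 50 °C for 10 min, then hot-start polymerase activation at 95 °C for 15 min. Cycling was 45 cycles of 95 °C 15 s, 55 °C 30 s and 72 °C 30 s. Levels were normalized to GAPDH mRNA; error shown as standard deviation.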"}, "K562 [14]": {"tested_on": "K562", "experiment": "Effect on EIF4B gene expression in human K562 cells assessed as change in mRNA transcript expression at 10 nM after 48 hrs by DNA microarray analysis relative to control", "type": "functional", "how_it_was_run": "as §3"}, "[15]": {"tested_on": "histone H4c gene fragment DNA (human)", "experiment": "Binding affinity to 5'-AGAAAA-3' sequence of 223 bp human histone H4c gene fragment DNA assessed as DNA alkylating activity at 5 to 100 nM after 15 hrs by PAGE"}, "K562 [16]": {"tested_on": "K562", "experiment": "Effect on CREB3L1 gene expression in human K562 cells assessed as change in mRNA transcript expression at 10 nM after 48 hrs by DNA microarray analysis relative to control", "type": "functional", "how_it_was_run": "as §3"}, "K562 [17]": {"tested_on": "K562", "experiment": "Effect on PLCB2 gene expression in human K562 cells assessed as change in mRNA transcript expression at 10 nM after 48 hrs by DNA microarray analysis relative to control", "type": "functional", "how_it_was_run": "as §1"}, "K562 [18]": {"tested_on": "K562", "experiment": "Effect on SUPT3H gene expression in human K562 cells assessed as change in mRNA transcript expression at 10 nM after 48 hrs by DNA microarray analysis relative to control", "type": "functional", "how_it_was_run": "as §1"}, "K562 [19]": {"tested_on": "K562", "experiment": "Effect on LGALS12 gene expression in human K562 cells assessed as change in mRNA transcript expression at 10 nM after 48 hrs by DNA microarray analysis relative to control", "type": "functional", "how_it_was_run": "as §1"}, "K562 [20]": {"tested_on": "K562", "experiment": "Effect on ARRDC3 gene expression in human K562 cells assessed as change in mRNA transcript expression at 10 nM after 48 hrs by DNA microarray analysis relative to control", "type": "functional", "how_it_was_run": "as §3"}, "K562 [21]": {"tested_on": "K562", "experiment": "Induction of apoptosis in human K562 cells assessed as early apoptotic cells at 125 nM after 48 hrs by annexin-V FITC and propidium iodide staining-based FACS analysis", "type": "functional", "how_it_was_run": "as §4"}, "K562 [22]": {"tested_on": "K562", "experiment": "Effect on SLC4A1 gene expression in human K562 cells assessed as change in mRNA transcript expression at 10 nM after 48 hrs by DNA microarray analysis relative to control", "type": "functional", "how_it_was_run": "as §1"}, "K562 [23]": {"tested_on": "K562", "experiment": "Cell cycle arrest in human K562 cells assessed as decrease in accumulation at G1 phase at 125 to 250 nM after 48 hrs propidium iodide staining-based FACS analysis", "type": "functional", "how_it_was_run": "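K562 cells, from ATCC and kept under ATCC-recommended conditions, were treated for 48 h and pelleted at 200g for 5 min. They were resuspended in PBS, fixed with prechilled 70% ethanol and stained with propidium iodide at 50 µg/mL. DNA content was read by flow cytometry to assign the G0–G1, S and G2–M fractions; sub-2C DNA content was taken as apoptosis.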"}, "K562 [24]": {"tested_on": "K562", "experiment": "Effect on RNU5F gene expression in human K562 cells assessed as change in mRNA transcript expression at 10 nM after 48 hrs by DNA microarray analysis relative to control", "type": "functional", "how_it_was_run": "as §1"}, "K562 [25]": {"tested_on": "K562", "experiment": "Effect on ANKRD20B gene expression in human K562 cells assessed as change in mRNA transcript expression at 10 nM after 48 hrs by DNA microarray analysis relative to control", "type": "functional", "how_it_was_run": "as §3"}, "K562 [26]": {"tested_on": "K562", "experiment": "Effect on PPP1R15A gene expression in human K562 cells assessed as change in mRNA transcript expression at 10 nM after 48 hrs by DNA microarray analysis relative to control", "type": "functional", "how_it_was_run": "as §1"}}, "note": "Activity calls are given as the source filed them."}
{"smiles": "CC(=O)Nc1cn(C)c(C(=O)Nc2cn(C)c(C(=O)NCCC(=O)Nc3cn(C)c(C(=O)NCCCC(=O)Nc4cc(C(=O)Nc5cn(C)c(C(=O)Nc6ccc7[nH]c(C(=O)N8CC(CCl)c9c8cc(O)c8ccccc98)cc7c6)n5)n(C)c4)n3)n2)n1", "note": "(stereo unspecified)", "values": [{"measurement": "fold change (FC)", "setting": "K562 [1]", "result": ">=2"}, {"measurement": "fold change (FC)", "setting": "K562 [2]", "result": ">=2"}, {"measurement": "fold change (FC)", "setting": "K562 [3]", "result": ">=2"}, {"measurement": "fold change (FC)", "setting": "K562 [4]", "result": ">=2"}, {"measurement": "fold change (FC)", "setting": "K562 [5]", "result": ">=2"}, {"measurement": "fold change (FC)", "setting": "K562 [6]", "result": ">=2"}, {"measurement": "fold change (FC)", "setting": "K562 [7]", "result": ">=2"}, {"measurement": "fold change (FC)", "setting": "K562 [8]", "result": ">=2"}, {"measurement": "fold change (FC)", "setting": "K562 [9]", "result": ">=2"}, {"measurement": "fold change (FC)", "setting": "K562 [10]", "result": 2.61}, {"measurement": "fold change (FC)", "setting": "K562 [11]", "result": ">=2"}, {"measurement": "Activity", "setting": "K562 [12]", "result": 9.21, "unit": "%"}, {"measurement": "Activity", "setting": "K562 [13]", "result": 93, "unit": "%"}, {"measurement": "fold change (FC)", "setting": "K562 [14]", "result": ">=2"}, {"measurement": "Activity", "setting": "[15]", "result": "Active"}, {"measurement": "fold change (FC)", "setting": "K562 [16]", "result": ">=2"}, {"measurement": "fold change (FC)", "setting": "K562 [17]", "result": ">=2"}, {"measurement": "fold change (FC)", "setting": "K562 [18]", "result": ">=2"}, {"measurement": "fold change (FC)", "setting": "K562 [19]", "result": ">=2"}, {"measurement": "fold change (FC)", "setting": "K562 [20]", "result": ">=2"}, {"measurement": "Activity", "setting": "K562 [21]", "result": 8.41, "unit": "%"}, {"measurement": "fold change (FC)", "setting": "K562 [22]", "result": ">=2"}, {"measurement": "Activity", "setting": "K562 [23]", "result": "Active"}, {"measurement": "fold change (FC)", "setting": "K562 [24]", "result": ">=2"}, {"measurement": "fold change (FC)", "setting": "K562 [25]", "result": ">=2"}, {"measurement": "fold change (FC)", "setting": "K562 [26]", "result": ">=2"}]}
